# Shown are actives, neighbours in structure and some others; about 2.3% of the full set was active somewhere.
# TRPC4 inh = TRPC4 (mouse) channel inhibition; HEK293 TRPC4beta/mu-opioid, DAMGO-evoked Fluo4 calcium flux; hits give low values; B-score at 10 µM; 0.39% of 300,000 active;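 active means B-score over 3 SD under the library average, no early fluorescence shift, positive overall ratio signal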
# Target sequence (Q9QUQ5 whole entry, looked up): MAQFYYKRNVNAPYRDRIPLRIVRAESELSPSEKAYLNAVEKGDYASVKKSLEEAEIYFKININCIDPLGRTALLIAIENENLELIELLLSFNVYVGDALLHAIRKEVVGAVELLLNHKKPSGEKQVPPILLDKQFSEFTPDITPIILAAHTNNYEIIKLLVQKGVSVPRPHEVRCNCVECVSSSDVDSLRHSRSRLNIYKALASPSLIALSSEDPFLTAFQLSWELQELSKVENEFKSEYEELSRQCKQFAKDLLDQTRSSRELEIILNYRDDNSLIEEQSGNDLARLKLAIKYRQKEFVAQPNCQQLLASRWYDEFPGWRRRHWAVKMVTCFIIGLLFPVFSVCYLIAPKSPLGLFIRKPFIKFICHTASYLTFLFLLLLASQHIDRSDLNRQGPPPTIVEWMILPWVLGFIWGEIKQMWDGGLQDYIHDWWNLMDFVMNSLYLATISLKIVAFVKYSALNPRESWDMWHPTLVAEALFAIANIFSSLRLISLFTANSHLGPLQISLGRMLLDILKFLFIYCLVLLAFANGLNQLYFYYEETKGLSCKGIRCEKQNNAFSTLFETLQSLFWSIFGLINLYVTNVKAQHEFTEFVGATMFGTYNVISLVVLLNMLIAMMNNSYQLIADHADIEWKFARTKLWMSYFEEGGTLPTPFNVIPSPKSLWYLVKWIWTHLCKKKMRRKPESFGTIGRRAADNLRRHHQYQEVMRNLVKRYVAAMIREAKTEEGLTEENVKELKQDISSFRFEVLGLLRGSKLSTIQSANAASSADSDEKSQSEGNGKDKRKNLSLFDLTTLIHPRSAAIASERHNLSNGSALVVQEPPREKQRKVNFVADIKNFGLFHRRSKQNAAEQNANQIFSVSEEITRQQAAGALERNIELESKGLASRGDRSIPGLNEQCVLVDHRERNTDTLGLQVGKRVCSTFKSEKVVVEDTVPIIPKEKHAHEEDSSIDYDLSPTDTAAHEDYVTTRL
#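 Material: HEK293 cells with stable TRPC4beta plus mu-opioid receptor expression / Probe or stimulus: DAMGO in two steps, submaximal then maximal / Compound: single concentration per test compound / Technique: kinetic Fluo4 fluorescence imaging of calcium influx / Read-out: per-well B score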
# TRPC4 act = TRPC4 (mouse) channel activation; Q9QUQ5; HEK293 TRPC4beta/mu-opioid, Fluo4 calcium fluorescence; hits give high values; B-score at 10 µM; 0.49% of 310,000 active;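 active means B-score above 5 SD of library B-scores, and initial fluorescence ratio not above library mean plus 5 SD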;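 further: positive B-score marks a calcium rise read as TRPC4 activation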
#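 Incubation: 45 min room-temperature Fluo4 loading, 110 s read / System: HEK293 cells stably co-expressing mouse TRPC4beta and mu-opioid receptor / Signal: Fluo4 fluorescence, kinetic / Control set: buffer (low) and maximal DAMGO (high) / Measure: integrated baseline-normalised fluorescence ratio, converted to per-well B score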
# TRPC6 act = mouse TRPC6 channel activation | AID 2550 | B-score at 10 µM | Q61143 | 0.13% of 310,000 active | HEK293-TRPC6 membrane potential dye fluorescence; hits give high values;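 active means B-score of the integrated fluorescence ratio above library mean plus 3 SD, and starting fluorescence ratio within library mean plus 5 SD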;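 further: higher score means more depolarization so channel activation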
# TRPC6 inhibitor = inhibitors of mouse TRPC6 channel; Q61143; HEK293-TRPC6, membrane potential dye, ACh-evoked depolarization; hits give low values; B-score at 10 µM; 1.1% of 310,000 active;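 active means B-score under library mean minus 3 SD, initial fluorescence not abnormally high, positive integrated signal ratio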;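 further: B-score derived from integrated fluorescence ratio over the kinetic read; more negative B-score means stronger inhibition of depolarization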
# TRPC4 PAM = allosteric potentiators of mouse TRPC4 channel; HEK293 TRPC4beta/mu-opioid, DAMGO EC20, Fluo-4 Ca2+ flux; hits give high values; B-score at 10 µM; Q9QUQ5; 0.42% of 310,000 active;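 active means B-score of calcium response area above 5 SD of library B-scores, with initial fluorescence ratio within 5 SD of library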;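 further: B-score of integrated fluorescence ratio over time as area under calcium response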
# TRPC4 spec 2 = second selectivity test of TRPC6 inhibitors: effect on mouse TRPC4. shares compounds with TRPC6 inhibitor. HEK293 TRPC4/MOR, membrane potential dye fluorescence; channel activated by saturating DAMGO dose. inhibition, % at 10 µM. 42% of 920 active;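 active means compounds whose fluorescence signal differed from control wells by over 3 SD, either direction, in both duplicate plates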
# TRPC4 spec = selectivity of TRPC6 inhibitors: effect on mouse TRPC4. HEK293 TRPC4/mu-opioid, membrane potential fluorescence. shares compounds with TRPC6 inhibitor. AID 2777. 61% of 920 active. activity change, negative = inhibition, % at 10 µM;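 active means rise or fall in signal beyond 3 SD of buffer-only wells in both replicate plates, either sign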;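 further: integrated kinetic ratio of fluorescence range over baseline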
# HEK293 MPD ctr 2-1 = second check of TRPC6 inhibitor effects in parental HEK293 cells | signal change vs control, % at 10 µM | 31% of 920 active | shares compounds with TRPC6 inhibitor | parental HEK293 membrane potential dye fluorescence; maximal acetylcholine challenge after compound addition;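 active means membrane potential signal moving either way by over 3 SD of the maximum-effect control, in both duplicate plates, meaning non-specific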
# HEK293 MPD ctr-1 = counter-screen for TRPC6 inhibitors: effect in parental HEK293 cells. shares compounds with TRPC6 inhibitor. parental HEK293 membrane potential dye fluorescence. membrane potential signal change, % at 10 µM. 60% of 920 active;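 active means membrane potential signal shifting up or down by more than 3 SD of buffer-only wells, on both duplicate plates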
# HEK293 MPD ctr-2 = parental HEK293 nonspecific activity of TRPC6 modulators; shares compounds with TRPC6 inhibitor; membrane potential dye fluorescence; membrane potential signal change, % at 10 µM; 51% of 2,400 active; AID 488924;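 active means membrane potential signal moves up or down beyond 5 SD from buffer-only wells, on both duplicate plates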
# HEK293 MPD ctr 2-2 = second counter-screen for TRPC6 modulators: effect in parental HEK293 cells; inhibition, % at 10 µM; membrane potential dye fluorescence; after compound, maximal acetylcholine stimulation; shares compounds with TRPC6 inhibitor; AID 488926; 14% of 2,400 active;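 active means membrane potential signal drops by more than 5 SD from the mean control signal, in both duplicate plates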;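 further: plate controls were acetylcholine ECmax control wells for no effect and buffer only wells for full effect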
# TRPC4/MOR mod = mouse TRPC4 off-target activity of TRPC6 modulators; percent change from control (negative = decrease, positive = increase), % at 10 µM; HEK293 TRPC4/mu-opioid, membrane potential fluorescence; shares compounds with TRPC6 inhibitor; 69% of 2,400 active; AID 488927;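 active means membrane potential signal moved up or down beyond 5 SD of buffer control wells, in both duplicate plates, actives on both sides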;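 further: plate controls were assay buffer wells for no effect and DAMGO maximal-effect wells for full effect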
# TRPC4 ctr inh 2 = second check of whether TRPC6 modulators also affect mouse TRPC4 | shares compounds with TRPC6 inhibitor | HEK293 TRPC4/mu-opioid, membrane potential dye fluorescence; stimulated with maximal-effect DAMGO | inhibition, % at 10 µM | 55% of 2,400 active | AID 488928;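 active means drop in membrane potential signal beyond 5 SD of the control wells in both duplicate plates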;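 further: TRPC4 counter screen for TRPC6 hits run under conditions tuned for TRPC6 not TRPC4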
# TRPC6 inh conf = mouse TRPC6 inhibitor confirmation; shares compounds with TRPC6 inhibitor; HEK293-TRPC6, membrane potential dye, ACh-evoked depolarization; AID 488960; inhibition, % at 10 µM; 43% of 3,300 active;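 active means fluorescence ratio falls more than 5 SD below the full-stimulation control mean, in both duplicate runs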;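 further: integrated fluorescence ratio of peak minus minimum over baseline after agonist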
# TRPC6 act confirm = mouse TRPC6 activator confirmation | 11% of 2,800 active | HEK293-TRPC6 membrane potential dye fluorescence, FDSS | AID 488961 | shares compounds with TRPC6 inhibitor | activation, % at 10 µM;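 active means ratio signal rise beyond 5 SD above unstimulated control wells' mean, seen in both duplicate runs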;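 further: plate controls were buffer EC0 wells for no effect and acetylcholine ECmax response for full effect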
# Starred values were filed as active, the others as inactive; i = inactive; . = not tested or not shown.
SMILES,TRPC4 inh,TRPC4 act,TRPC6 act,TRPC6 inhibitor,TRPC4 PAM,HEK293 MPD ctr-2,HEK293 MPD ctr 2-2,TRPC4/MOR mod,TRPC4 ctr inh 2,TRPC6 inh conf,TRPC6 act confirm,others
COCC(C)n1c(SCC(=O)N2CCc3ccccc3C2)nc2ccccc2c1=O (stereo not given),i,i,i,i,i,.,.,.,.,.,.,
COc1cc(Nc2c3ccccc3nc3ccccc23)cc(OC)c1OC,i,i,i,-7.1*,i,-132%*,i,-38%*,60%*,i,i,
O=C(NCCCN1CCCC1)c1cc2c(Cl)nc3ccccc3c2s1,i,i,i,-6.6*,i,i,i,i,35%*,i,i,
CN(C)CCCN(C(=O)c1ccco1)c1nc(-c2ccc(Cl)cc2)cs1,-6*,i,i,-7.3*,i,.,.,.,.,i,i,TRPC4 spec 2=12%*;TRPC4 spec=i;HEK293 MPD ctr 2-1=i;HEK293 MPD ctr-1=-152%*
OCCCN=c1cc(-c2ccccc2)oc2ccc(Cl)cc12,i,i,i,-7.3*,i,.,.,.,.,77%*,i,TRPC4 spec 2=68%*;TRPC4 spec=-19%*;HEK293 MPD ctr 2-1=i;HEK293 MPD ctr-1=-386%*
CCOC(=O)c1ccc(NC(=S)NCc2ccco2)cc1,i,i,i,-9.3*,i,.,.,.,.,i,i,TRPC4 spec 2=i;TRPC4 spec=i;HEK293 MPD ctr 2-1=i;HEK293 MPD ctr-1=i
CCN1CCN(CCC(=O)Nc2ccccc2C)CC1,i,i,i,i,i,.,.,.,.,.,.,
COc1cc(CNCCc2ccccc2F)ccc1OCc1ccc(Cl)nc1,i,i,i,-7.7*,i,.,.,.,.,60%*,i,TRPC4 spec 2=48%*;TRPC4 spec=i;HEK293 MPD ctr 2-1=226%*;HEK293 MPD ctr-1=3.9%*
O=C(OCC(=O)N1CCN(C(=O)c2ccco2)CC1)c1cc(-c2ccc(Cl)c(Cl)c2Cl)nc2ccccc12,i,i,i,i,i,.,.,.,.,.,.,
Cc1cc(Cl)ccc1OCC(=O)NCCC(=O)O,i,i,i,-6.6*,i,.,.,.,.,i,i,TRPC4 spec 2=i;TRPC4 spec=i;HEK293 MPD ctr 2-1=i;HEK293 MPD ctr-1=i
CC(OC(=O)CN1C(=O)c2ccccc2C1=O)C(=O)NC1CCCC1 (stereo not given),i,i,i,i,i,.,.,.,.,.,.,
COc1ccc(N2CC(C(=O)Nc3ccncc3)CC2=O)cc1 (stereo not given),i,i,i,i,i,.,.,.,.,.,.,
O=C(Nc1nnc(-c2ccc3c(c2)CCCC3)o1)c1ccccc1Cl,i,i,i,i,i,.,.,.,.,.,.,

# Screening results deposited in PubChem by Johns Hopkins Ion Channel Center.
